Test results from ChEMBL document CHEMBL1141286, “Benzochromenones from the marine crinoid Comantheria rotula inhibit hypoxia-inducible factor-1 (HIF-1) in cell-based reporter assays and differentially suppress the growth of certain tumor cell lines” (J Nat Prod, 2007).
Activity calls are given as the source filed them. The calls are words filed in the database; no cut-off is given here.

Experiments:
SF-539 = assay: Growth inhibition of human SF539 cells; type: functional
IGROV-1 = assay: Growth inhibition of human IGROV1 cells; type: functional
HT-29 = assay: Growth inhibition of human HT29 cells; type: functional
NCI-H322M = assay: Growth inhibition of human NCI-H322M cells; type: functional
NCI-H226 = assay: Growth inhibition of human NCI-H226 cells; type: functional
SN12C = assay: Growth inhibition of human SN12C cells; type: functional
NCI-H23 = assay: Growth inhibition of human NCI-H23 cells; type: functional
DU-145 = assay: Growth inhibition of human DU145 cells; type: functional
COLO 205 = assay: Growth inhibition of human COLO205 cells; type: functional
CAKI-1 = assay: Growth inhibition of human CAKI1 cells; type: functional
SNB-75 = assay: Growth inhibition of human SNB75 cells; type: functional
[1] = target: Hypoxia inducible factors; HIF-1-alpha, HIF-2-alpha (Homo sapiens, UniProt Q16665+Q99814); assay: Inhibition of HIF1 activation in human T47D cells by TK-luciferase assay; type: cell-based
In short: (§1)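 HIF-1 reporter (pHRE-TK-Luc) assays in transfected PC-3 or T47D cells; HIF-1 induced by hypoxia or by the hypoxia mimetic 1,10-phenanthroline (10 μM); compounds at half-log concentrations; luciferase activity measured; IC50 from experiments in triplicate.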

[2] = Inhibition of 1,10-phenanthroline-induced HIF1 activation in PC3 cells by TK-luciferase assay; type: cell-based; details: Homo sapiens, PC-3; in short: as §1
LOX IMVI = assay: Growth inhibition of human LOXIMVI cells; type: functional
NCI-H522 = assay: Growth inhibition of human NCI-H522 cells; type: functional
SF-268 = assay: Growth inhibition of human SF268 cells; type: functional
RXF 393 = assay: Growth inhibition of human RXF393 cells; type: functional
SF-295 = assay: Growth inhibition of human SF295 cells; type: functional
SNB-19 = assay: Growth inhibition of human SNB19 cells; type: functional
MCF7 = assay: Growth inhibition of human MCF7 cells; type: functional
SK-MEL-2 = assay: Growth inhibition of human SK-MEL2 cells; type: functional
SK-MEL-5 = assay: Growth inhibition of human SK-MEL5 cells; type: functional
Malme-3M = assay: Growth inhibition of human MALME-3M cells; type: functional
NCI-H460 = assay: Growth inhibition of human NCI-H460 cells; type: functional
UO-31 = assay: Growth inhibition of human UO31 cells; type: functional
[3] = Inhibition of HIF1 activation in PC3 cells by TK-luciferase assay; type: cell-based; details: Homo sapiens, PC-3; in short: as §1
OVCAR-4 = assay: Growth inhibition of human OVACAR4 cells; type: functional
T47D [4] = assay: Growth inhibition of human T47D cells; type: functional
ACHN = assay: Growth inhibition of human ACHN cells; type: functional
NCI/ADR-RES = assay: Growth inhibition of human NCI/ADR-RES cells; type: functional
UACC-257 = assay: Growth inhibition of human UACC257 cells; type: functional
786-0 = assay: Growth inhibition of human 786-0 cells; type: functional
K562 = assay: Growth inhibition of human K562 cells; type: functional
HCT-15 = assay: Growth inhibition of human HCT15 cells; type: functional
TK-10 = assay: Growth inhibition of human TK10 cells; type: functional
OVCAR-8 = assay: Growth inhibition of human OVACAR8 cells; type: functional
[5] = Growth inhibition of human OVACAR3 cells; type: functional
T47D [6] = assay: Inhibition of 1,10-phenanthroline-induced VEGF protein secretion in human T47D cells at 10 uM after 16 hrs by ELISA; type: functional, cell-based
In short: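 T47D cells stimulated with 1,10-phenanthroline, compound at 10 μM; secreted VEGF in conditioned media by ELISA, normalized to cell-lysate protein.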

[7] = read-out: Log LC50 (the source's name) (converted)

CCCc1cc(=O)c2c(O)c3c(OC)cc(O)cc3cc2o1 showed a GI50 (SF-539) of 19.5 µM, an LC50 (SF-539) of 81.3 µM and a TGI (SF-539; read-out: Log TGI (converted)) of 39.8 µM. For the same molecule, the GI50 (IGROV-1) was 19.1 µM, the CC50 (IGROV-1; [7]) was > 100 µM and the TGI (IGROV-1; read-out: Log TGI (converted)) was 44.7 µM. The GI50 (HT-29) was 18.6 µM, the CC50 (HT-29; [7]) was 72.4 µM and the TGI (HT-29; read-out: Log TGI (converted)) was 37.2 µM. For the same molecule, the GI50 (NCI-H322M) was 26.3 µM, the CC50 (NCI-H322M; [7]) was > 100 µM and the TGI (NCI-H322M; read-out: Log TGI (converted)) was > 100 µM. The GI50 (NCI-H226) was 17.8 µM, the CC50 (NCI-H226; [7]) was > 100 µM and the TGI (NCI-H226; read-out: Log TGI (converted)) was 45.7 µM. For the same molecule, the GI50 (SN12C) was 19.1 µM, the LC50 (SN12C) was > 100 µM and the TGI (SN12C; read-out: Log TGI (converted)) was 50.1 µM. For the same molecule, the GI50 (NCI-H23) was 22.4 µM, the CC50 (NCI-H23; [7]) was > 100 µM and the TGI (NCI-H23; read-out: Log TGI (converted)) was 49 µM. For the same molecule, the GI50 (DU-145) was 18.2 µM, the CC50 (DU-145; [7]) was > 100 µM and the TGI (DU-145; read-out: Log TGI (converted)) was 45.7 µM. The GI50 (COLO 205) was 25.1 µM, the CC50 (COLO 205; [7]) was > 100 µM and the TGI (COLO 205; read-out: Log TGI (converted)) was 50.1 µM. The GI50 (CAKI-1) was 30.2 µM, the LC50 (CAKI-1) was > 100 µM and the TGI (CAKI-1; read-out: Log TGI (converted)) was > 100 µM. For the same molecule, the GI50 (SNB-75) was 30.9 µM, the LC50 (SNB-75) was > 100 µM and the TGI (SNB-75; read-out: Log TGI (converted)) was 74.1 µM. It also gave an IC50 [1] of 1.7 µM, an IC50 [2] of 0.8 µM and a GI50 (LOX IMVI) of 16.6 µM. For the same molecule, the LC50 (LOX IMVI) was 63.1 µM, the TGI (LOX IMVI; read-out: Log TGI (converted)) was 32.4 µM and the GI50 (NCI-H522) was > 100 µM. The CC50 (NCI-H522; [7]) was 41.7 µM, the TGI (NCI-H522; read-out: Log TGI (converted)) was 15.1 µM and the GI50 (SF-268) was 20.4 µM. For the same molecule, the LC50 (SF-268) was > 100 µM, the TGI (SF-268; read-out: Log TGI (converted)) was 58.9 µM and the GI50 (RXF 393) was 18.2 µM. For the same molecule, the LC50 (RXF 393) was > 100 µM, the TGI (RXF 393; read-out: Log TGI (converted)) was 47.9 µM and the GI50 (SF-295) was 24.5 µM. The LC50 (SF-295) was > 100 µM, the TGI (SF-295; read-out: Log TGI (converted)) was 77.6 µM and the GI50 (SNB-19) was 32.4 µM. For the same molecule, the LC50 (SNB-19) was 100 µM, the TGI (SNB-19; read-out: Log TGI (converted)) was 100 µM and the GI50 (MCF7) was 25.1 µM. The LC50 (MCF7) was > 100 µM, the TGI (MCF7; read-out: Log TGI (converted)) was 60.3 µM and the GI50 (SK-MEL-2) was 18.6 µM. For the same molecule, the LC50 (SK-MEL-2) was 91.2 µM, the TGI (SK-MEL-2; read-out: Log TGI (converted)) was 40.7 µM and the GI50 (SK-MEL-5) was 14.8 µM. For the same molecule, the LC50 (SK-MEL-5) was 52.5 µM, the TGI (SK-MEL-5; read-out: Log TGI (converted)) was 27.5 µM and the GI50 (Malme-3M) was 25.1 µM. For the same molecule, the CC50 (Malme-3M; [7]) was 100 µM, the TGI (Malme-3M; read-out: Log TGI (converted)) was 64.6 µM and the GI50 (NCI-H460) was 17.8 µM. The CC50 (NCI-H460; [7]) was > 100 µM, the TGI (NCI-H460; read-out: Log TGI (converted)) was 42.7 µM and the GI50 (UO-31) was 16.2 µM. For the same molecule, the LC50 (UO-31) was > 100 µM, the TGI (UO-31; read-out: Log TGI (converted)) was 42.7 µM and the IC50 [3] was 1 µM. For the same molecule, the GI50 (OVCAR-4) was 26.3 µM, the LC50 (OVCAR-4) was > 100 µM and the TGI (OVCAR-4; read-out: Log TGI (converted)) was > 100 µM. The GI50 (T47D [4]) was 20.9 µM, the LC50 (T47D [4]) was > 100 µM and the TGI (T47D [4]; read-out: Log TGI (converted)) was 93.3 µM. The GI50 (ACHN) was 22.4 µM, the CC50 (ACHN; [7]) was > 100 µM and the TGI (ACHN; read-out: Log TGI (converted)) was 64.6 µM. The GI50 (NCI/ADR-RES) was 26.3 µM, the LC50 (concentration killing 50% of cells) (NCI/ADR-RES) was > 100 µM and the TGI (NCI/ADR-RES; read-out: Log TGI (converted)) was 75.9 µM. For the same molecule, the GI50 (UACC-257) was 27.5 µM, the LC50 (UACC-257) was > 100 µM and the TGI (UACC-257; read-out: Log TGI (converted)) was 56.2 µM. For the same molecule, the GI50 (786-0) was 25.1 µM, the LC50 (786-0) was > 100 µM and the TGI (786-0; read-out: Log TGI (converted)) was > 100 µM. For the same molecule, the GI50 (K562) was 18.2 µM, the CC50 (K562; [7]) was > 100 µM and the TGI (K562; read-out: Log TGI (converted)) was 56.2 µM. The GI50 (HCT-15) was 15.1 µM, the CC50 (HCT-15; [7]) was > 100 µM and the TGI (HCT-15; read-out: Log TGI (converted)) was 40.7 µM. The GI50 (TK-10) was 30.2 µM, the LC50 (TK-10) was > 100 µM and the TGI (TK-10; read-out: Log TGI (converted)) was > 100 µM. The GI50 (OVCAR-8) was 28.8 µM, the LC50 (OVCAR-8) was > 100 µM and the TGI (OVCAR-8; read-out: Log TGI (converted)) was > 100 µM. The GI50 [5] was 27.5 µM, the CC50 [5, 7] was > 100 µM and the TGI ([5]; read-out: Log TGI (converted)) was > 100 µM. The Activity (T47D [6]) was “inactive”.
